In ChEMBL document CHEMBL4808214, “Structure-activity relationship studies in substituted sulfamoyl benzamidothiazoles that prolong NF-κB activation” (Bioorg Med Chem, 2021):

Tests used:
[1] = target: Nuclear factor NF-kappa-B complex (Homo sapiens) (UniProt Q00653+P19838+Q04206); test: Activation of NF-kappaB in human THP1-Blue NF-kappaB cells co-expressing NFkappaB-inducible SEAP assessed as increase in SEAP activity at 5 uM measured after 20 hrs by quanti-blue based colorimetric assay relative to control; type: cell-based; settings: filed as activator
Summary of the method: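 THP1-Blue NF-κB reporter cells plated at 10^5/well in RPMI with 10% FBS, penicillin/streptomycin and Normocin. Compound added at 5 μM final (0.5% DMSO), then incubated 20 h. Secreted SEAP in the supernatant was read colorimetrically with QuantiBlue at 630 nm. Two-point normalization set vehicle (0.5% DMSO) as 100% and a reference activator as 200%.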

THP-1 = test: Cytotoxicity against human THP-1 cells assessed as cell viability at 5 uM measured after 18 hrs by MTT assay relative to control; type: cell-based; settings: thp-1, 18 h
Summary of the method: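 THP-1 cells were plated at 10^5/well in RPMI with 10% FBS and penicillin/streptomycin, then given compound at 5 μM final (0.5% DMSO) for 18 h. MTT at 0.5 mg/mL was added for 4–6 h, followed by SDS/HCl lysis buffer overnight. Absorbance was read at 570 nm against a 650 nm reference. Viability was normalized to DMSO as 100%.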

Chain of Nuclear factor NF-kappa-B complex (Homo sapiens) (P19838 whole entry, looked up): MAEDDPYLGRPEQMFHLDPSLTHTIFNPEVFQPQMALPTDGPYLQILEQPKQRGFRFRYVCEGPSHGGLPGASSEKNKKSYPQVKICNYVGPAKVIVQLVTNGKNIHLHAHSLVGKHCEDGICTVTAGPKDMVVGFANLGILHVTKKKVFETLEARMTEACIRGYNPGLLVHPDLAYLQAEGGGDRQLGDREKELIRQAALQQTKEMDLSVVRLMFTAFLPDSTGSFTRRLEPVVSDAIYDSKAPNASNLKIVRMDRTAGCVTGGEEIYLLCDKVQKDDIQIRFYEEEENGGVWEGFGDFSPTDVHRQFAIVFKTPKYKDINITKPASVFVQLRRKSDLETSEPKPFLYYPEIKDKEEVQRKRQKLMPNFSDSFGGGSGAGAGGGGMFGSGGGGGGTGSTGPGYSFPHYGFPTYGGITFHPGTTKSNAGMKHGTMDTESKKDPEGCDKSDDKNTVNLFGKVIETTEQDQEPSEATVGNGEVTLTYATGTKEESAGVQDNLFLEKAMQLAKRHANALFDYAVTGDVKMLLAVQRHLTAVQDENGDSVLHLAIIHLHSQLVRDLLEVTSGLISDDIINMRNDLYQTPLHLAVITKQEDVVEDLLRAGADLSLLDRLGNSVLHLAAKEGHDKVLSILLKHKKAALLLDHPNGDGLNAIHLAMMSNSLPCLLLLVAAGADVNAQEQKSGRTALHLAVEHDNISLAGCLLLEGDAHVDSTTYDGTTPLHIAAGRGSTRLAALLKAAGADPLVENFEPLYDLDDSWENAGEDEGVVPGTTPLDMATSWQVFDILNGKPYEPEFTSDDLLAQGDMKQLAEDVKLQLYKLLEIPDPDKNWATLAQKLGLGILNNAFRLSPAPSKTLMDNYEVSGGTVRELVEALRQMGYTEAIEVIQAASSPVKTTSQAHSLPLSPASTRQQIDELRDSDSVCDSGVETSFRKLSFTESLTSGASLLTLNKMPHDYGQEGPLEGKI
Chain of Nuclear factor NF-kappa-B complex (Homo sapiens) (Q00653 whole entry, looked up): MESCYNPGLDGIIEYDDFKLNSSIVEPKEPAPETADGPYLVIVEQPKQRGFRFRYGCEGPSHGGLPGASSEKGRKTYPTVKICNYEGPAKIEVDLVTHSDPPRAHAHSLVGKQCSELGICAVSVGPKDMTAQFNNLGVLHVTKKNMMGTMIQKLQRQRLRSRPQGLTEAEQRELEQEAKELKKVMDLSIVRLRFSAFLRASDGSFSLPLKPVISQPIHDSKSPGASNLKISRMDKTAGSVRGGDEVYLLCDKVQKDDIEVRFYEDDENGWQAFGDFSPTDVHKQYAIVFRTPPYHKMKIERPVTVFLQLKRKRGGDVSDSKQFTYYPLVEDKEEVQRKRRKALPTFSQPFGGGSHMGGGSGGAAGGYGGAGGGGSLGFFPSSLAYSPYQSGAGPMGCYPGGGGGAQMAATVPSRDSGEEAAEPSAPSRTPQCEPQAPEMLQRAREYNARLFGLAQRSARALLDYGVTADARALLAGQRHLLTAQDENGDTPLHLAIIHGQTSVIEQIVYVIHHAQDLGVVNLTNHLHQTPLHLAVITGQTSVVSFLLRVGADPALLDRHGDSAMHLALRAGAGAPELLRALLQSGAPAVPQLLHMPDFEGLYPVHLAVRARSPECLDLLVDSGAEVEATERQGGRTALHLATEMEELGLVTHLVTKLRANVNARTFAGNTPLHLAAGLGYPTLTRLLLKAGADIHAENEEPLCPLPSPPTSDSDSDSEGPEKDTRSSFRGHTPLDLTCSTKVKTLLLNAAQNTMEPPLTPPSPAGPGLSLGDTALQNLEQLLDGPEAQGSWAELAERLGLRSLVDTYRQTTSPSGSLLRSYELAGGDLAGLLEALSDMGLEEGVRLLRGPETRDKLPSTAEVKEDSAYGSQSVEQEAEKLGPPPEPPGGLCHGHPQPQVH
Chain of Nuclear factor NF-kappa-B complex (Homo sapiens) (Q04206 whole entry, looked up): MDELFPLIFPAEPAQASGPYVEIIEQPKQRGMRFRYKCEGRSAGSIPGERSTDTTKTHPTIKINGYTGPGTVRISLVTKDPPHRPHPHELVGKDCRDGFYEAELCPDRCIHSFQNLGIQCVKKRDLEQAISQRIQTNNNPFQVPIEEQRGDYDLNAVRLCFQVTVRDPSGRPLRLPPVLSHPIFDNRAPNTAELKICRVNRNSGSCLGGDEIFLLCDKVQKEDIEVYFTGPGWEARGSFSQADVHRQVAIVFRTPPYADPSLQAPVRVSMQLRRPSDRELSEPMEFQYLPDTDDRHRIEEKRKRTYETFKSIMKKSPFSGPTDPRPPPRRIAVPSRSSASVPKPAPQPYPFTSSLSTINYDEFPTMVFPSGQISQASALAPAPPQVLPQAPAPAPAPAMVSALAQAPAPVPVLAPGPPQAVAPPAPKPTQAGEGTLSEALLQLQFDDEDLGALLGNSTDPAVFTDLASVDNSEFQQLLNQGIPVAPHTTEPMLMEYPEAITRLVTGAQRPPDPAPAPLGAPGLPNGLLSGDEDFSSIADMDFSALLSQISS

| Structure (SMILES) | Activity [1] [%] | Activity (THP-1) [%] |
| --- | --- | --- |
| Cc1cc(C)cc(-c2csc(NC(=O)c3ccc(S(=O)(=O)N4CCCCC4)cc3)n2)c1 | 97 | 91 |
| Cc1ccc(C)c(-c2csc(NC(=O)c3ccc(S(=O)(=O)N4CCCCC4)nc3)n2)c1 |  | 89 |
| Cc1ccc(C)c(-c2csc(NC(=O)c3ccc(S(=O)(=O)N4CCCCC4)cn3)n2)c1 | 99 | 94 |
| Cc1ccc(C)c(-c2csc(NS(=O)(=O)c3ccc(C(=O)N4CCCCC4)cc3)n2)c1 | 103 | 69 |
| CCCCCc1sc(NC(=O)c2ccc(S(=O)(=O)N3CCCCC3)cc2)nc1-c1cc(C)ccc1C | 117 | 108 |
| CCCC1CCN(S(=O)(=O)c2ccc(C(=O)Nc3nc(-c4cc(C)ccc4Br)cs3)cc2)CC1 | 191 | 97 |
| Cc1ccc(C)c(-c2c[nH]c(NC(=O)c3ccc(S(=O)(=O)N4CCCCC4)cc3)n2)c1 | 99 | 51 |
| Cc1ccc(C)c(Cc2csc(NC(=O)c3ccc(S(=O)(=O)N4CCCCC4)cc3)n2)c1 | 101 | 100 |
| Cc1ccc(C)c(-c2nc(NC(=O)c3ccc(S(=O)(=O)N4CCCCC4)cc3)sc2-c2ccccc2)c1 | 99 |  |
| CCOc1sc(NC(=O)c2ccc(S(=O)(=O)N3CCCCC3)cc2)nc1-c1cc(C)ccc1C | 102 | 104 |
| Cc1ccc2c(c1)-c1nc(NC(=O)c3ccc(S(=O)(=O)N4CCCCC4)cc3)sc1C2 | 109 | 89 |
| Cc1ccc(C)c(-c2csc(NC(=O)c3ccc(S(=O)(=O)N4CCCCC4)cc3Br)n2)c1 | 120 | 96 |
| Cc1ccc(C)c(-c2csc(NC(=O)c3ccc(S(=O)(=O)C4CCCCC4)cc3)n2)c1 |  | 82 |
| Cc1ccc(C)c(-c2csc(NC(=O)c3ccc(S(=O)(=O)N4CCCCC4)c([N+](=O)[O-])c3)n2)c1 | 115 | 93 |
| CCCCN(CCCC)S(=O)(=O)c1ccc(C(=O)Nc2nc(-c3cc(C)ccc3C)cs2)cc1 | 102 |  |
| Cc1ccc(C)c(-c2csc(NC(=O)c3ccc(S(=O)(=O)N4CCNCC4)cc3)n2)c1 | 101 | 121 |
| Cc1ccc(C)c(-c2csc(NC(=O)c3ccc(SC4CCCCC4)cc3)n2)c1 |  | 85 |
| O=C(Nc1nc(-c2cccc3ccccc23)cs1)c1ccc(S(=O)(=O)N2CCCCC2)cc1 | 198 | 93 |
| Cc1ccc(C)c(-c2nc(NC(=O)c3ccc(S(=O)(=O)N4CCCCC4)cc3)sc2-c2ccco2)c1 |  | 106 |
| Cc1ccc(C)c(-c2csc(NC(=O)c3ccc(S(=O)(=O)N4CCN(C(=O)OC(C)(C)C)CC4)cc3)n2)c1 | 101 | 132 |
| CCN(c1ccccc1)S(=O)(=O)c1ccc(C(=O)Nc2nc(-c3cc(C)ccc3C)cs2)cc1 | 105 | 81 |
| Cc1ccc(C)c(-c2nnc(NC(=O)c3ccc(S(=O)(=O)N4CCCCC4)cc3)s2)c1 |  | 90 |
| CCCC#Cc1sc(NC(=O)c2ccc(S(=O)(=O)N3CCC(CCC)CC3)cc2)nc1-c1cc(C)ccc1Br | 111 | 97 |
| Cc1ccc(C)c(-c2nc(NC(=O)c3ccc(S(=O)(=O)N4CCCCC4)cc3)sc2N2CCCCC2)c1 | 99 | 89 |

| Structure (SMILES) | Activity [1] [%] | Activity (THP-1) [%] |
| --- | --- | --- |
| CCC#Cc1sc(NC(=O)c2ccc(S(=O)(=O)N3CCCCC3)cc2)nc1-c1cc(C)ccc1C | 264 | 103 |
| CCSc1sc(NC(=O)c2ccc(S(=O)(=O)N3CCCCC3)cc2)nc1-c1cc(C)ccc1C | 103 |  |
| Cc1ccc(C)c(-c2csc(NC(=O)c3ccc(S(=O)(=O)N4CCCCC4)c(N)c3)n2)c1 | 125 | 92 |
| Cc1ccc(C)c(-c2ccc(NC(=O)c3ccc(S(=O)(=O)N4CCCCC4)cc3)nc2)c1 |  | 93 |
| Cc1cccc(C)c1-c1csc(NC(=O)c2ccc(S(=O)(=O)N3CCCCC3)cc2)n1 | 185 | 100 |
| C#Cc1ccc(C)c(-c2csc(NC(=O)c3ccc(S(=O)(=O)N4CCCCC4)cc3)n2)c1 | 101 | 92 |
| Cc1cccc(-c2csc(NC(=O)c3ccc(S(=O)(=O)N4CCCCC4)cc3)n2)c1C | 179 | 103 |
| Cc1ccc(C)c(-c2csc(C(=O)Nc3ccc(S(=O)(=O)N4CCCCC4)cc3)n2)c1 | 99 | 91 |
| CCc1ccc(C)c(-c2csc(NC(=O)c3ccc(S(=O)(=O)N4CCCCC4)cc3)n2)c1 | 203 | 102 |
| Cc1ccc(C)c(-c2csc(NC(=O)c3ccc(S(=O)(=O)N4CCCCC4)c(Cl)c3)n2)c1 | 223 | 88 |
| CCCCc1sc(NC(=O)c2ccc(S(=O)(=O)N3CCCCC3)cc2)nc1-c1cc(C)ccc1C | 109 | 129 |
| CCOC1CCN(S(=O)(=O)c2ccc(C(=O)Nc3nc(-c4cc(C)ccc4C)cs3)cc2)CC1 | 201 | 117 |
| Cc1ccc(C)c(-c2csc(NC(=O)c3ccc(S(=O)(=O)N4CCCCC4)cc3Cl)n2)c1 | 127 | 87 |
| COc1cc(S(=O)(=O)N2CCCCC2)ccc1C(=O)Nc1nc(-c2cc(C)ccc2C)cs1 | 99 |  |
| Cc1ccc(C)c(-c2nc(NC(=O)c3ccc(S(=O)(=O)N4CCCCC4)cc3)sc2Br)c1 | 133 | 84 |
| Cc1ccc(C)c(-c2cccc(NC(=O)c3ccc(S(=O)(=O)N4CCCCC4)cc3)n2)c1 |  | 94 |
| Cc1ccc(C)c(-c2cnc(NC(=O)c3ccc(S(=O)(=O)N4CCCCC4)cc3)s2)c1 | 99 | 101 |
| CCCC#Cc1sc(NC(=O)c2ccc(S(=O)(=O)N3CCC(CCC)CC3)cc2)nc1-c1cc(C)ccc1C | 112 | 102 |
| CC(=O)N1CCN(S(=O)(=O)c2ccc(C(=O)Nc3nc(-c4cc(C)ccc4C)cs3)cc2)CC1 | 101 | 114 |
| C#CCN(C(=O)c1ccc(S(=O)(=O)N2CCCCC2)cc1)c1nc(-c2cc(C)ccc2C)cs1 |  | 102 |
| CCCC#Cc1sc(NC(=O)c2ccc(S(=O)(=O)N3CCCCC3)cc2)nc1-c1cc(C)ccc1Br | 202 | 95 |
| Cc1ccc(C)c(-c2csc(NC(=O)c3ccc(S(=O)(=O)N4CCCCC4)c(Br)c3)n2)c1 | 209 | 90 |
| Cc1csc(NC(=O)c2ccc(S(=O)(=O)N3CCCCC3)cc2)n1 |  | 108 |
| CCc1sc(NC(=O)c2ccc(S(=O)(=O)N3CCCCC3)cc2)nc1-c1cc(C)ccc1C | 179 | 104 |

| Structure (SMILES) | Activity [1] [%] | Activity (THP-1) [%] |
| --- | --- | --- |
| COc1cc(C(=O)Nc2nc(-c3cc(C)ccc3C)cs2)ccc1S(=O)(=O)N1CCCCC1 | 99 |  |
| Cc1ccccc1-c1csc(NC(=O)c2ccc(S(=O)(=O)N3CCCCC3)cc2)n1 |  | 98 |
| Cc1ccc2c(c1)-c1nc(NC(=O)c3ccc(S(=O)(=O)N4CCCCC4)cc3)sc1CC2 | 114 | 95 |
| Cc1ccc(C)c(-c2csc(NC(=O)c3ccc(C(=O)N4CCCCC4)cc3)n2)c1 | 99 | 88 |
| Cc1ccc(-c2csc(NC(=O)c3ccc(S(=O)(=O)N4CCCCC4)cc3)n2)c(C)c1 | 98 | 102 |
| CC(C)(C)Cc1csc(NC(=O)c2ccc(S(=O)(=O)N3CCCCC3)cc2)n1 | 101 | 116 |
| Cc1ccc(C)c(-c2nc(NC(=O)c3ccc(S(=O)(=O)N4CCCCC4)cc3)sc2C)c1 | 159 | 97 |
| Cc1ccc(C)c(-c2csc(N(C)C(=O)c3ccc(S(=O)(=O)N4CCCCC4)cc3)n2)c1 | 101 | 97 |
| CCCN(CC)S(=O)(=O)c1ccc(C(=O)Nc2nc(-c3cc(C)ccc3C)cs2)cc1 | 183 | 104 |
| Cc1ccc(C)c(-c2ccc(NC(=O)c3ccc(S(=O)(=O)N4CCCCC4)cc3)cn2)c1 |  | 93 |
| CCCN(CCC)S(=O)(=O)c1ccc(C(=O)Nc2nc(-c3cc(C)ccc3C)cs2)cc1 | 167 | 96 |
| Cc1ccc(Br)cc1-c1csc(NC(=O)c2ccc(S(=O)(=O)N3CCCCC3)cc2)n1 | 207 | 91 |
| CCCc1csc(NC(=O)c2ccc(S(=O)(=O)N3CCCCC3)cc2)n1 |  | 115 |
| C#Cc1sc(NC(=O)c2ccc(S(=O)(=O)N3CCCCC3)cc2)nc1-c1cc(C)ccc1C | 118 | 111 |
| Cc1ccc(C)c(-c2csc(NCc3ccc(S(=O)(=O)N4CCCCC4)cc3)n2)c1 | 99 | 85 |
| Cc1ccc(C)c(-c2csc(NC(=O)c3ccc(S(=O)(=O)N4CCCCC4)s3)n2)c1 | 103 | 97 |
| CCc1csc(NC(=O)c2ccc(S(=O)(=O)N3CCCCC3)cc2)n1 |  | 120 |
| Cc1ccc(C)c(-c2csc(NC(=O)c3ccc(S(=O)(=O)NC4CCCCC4)cc3)n2)c1 |  | 91 |
| CCN(CC)c1sc(NC(=O)c2ccc(S(=O)(=O)N3CCCCC3)cc2)nc1-c1cc(C)ccc1C | 99 | 94 |
| Cc1ccc(-c2csc(NC(=O)c3ccc(S(=O)(=O)N4CCCCC4)cc3)n2)cc1C | 98 |  |
| Cc1cccc(-c2csc(NC(=O)c3ccc(S(=O)(=O)N4CCCCC4)cc3)n2)c1 |  | 98 |
| CCCN1CCN(S(=O)(=O)c2ccc(C(=O)Nc3nc(-c4cc(C)ccc4C)cs3)cc2)CC1 |  | 80 |
| Cc1ccc(C)c(-c2csc(NC(=O)c3cccc(C(=O)N4CCCCC4)c3)n2)c1 |  | 88 |
